Results pooled from the literature.
Compare with care: the assays were run in different laboratories.
Cell line: U-251
Observed: cell growth or viability

Compound	test	conditions	endpoint	result
COc1ccc(C(=O)/C=C/c2cccc(Br)c2)cc1S(N)(=O)=O	SRB	10 µM	inhibition	198%
COc1cccc(Oc2ccccc2NC(=O)CNC(=O)c2cccc3ccccc23)c1	SRB	48 h	GI50	240 nM
CC(=O)O[C@H]1C(=O)[C@@]2(C)[C@H]([C@H](OC(=O)c3ccccc3)[C@]3(O)C[C@H](OC(=O)[C@H](O)[C@@H](NC(=O)c4ccccc4)c4ccccc4)C(C)=C1C3(C)C)[C@]1(OC(C)=O)CO[C@@H]1C[C@@H]2O	–	–	IC50	0.5 µg/mL
COc1nc(OCc2cccc(-c3ccccc3)c2C)ccc1CNCCNC(C)=O	MTT	–	IC50	4300 nM
COc1ccc(-c2ccc(-c3ccc(C(=N)N)nc3)s2)cc1	SRB	–	GI50	1810 nM
Cc1cc(NC(=O)c2cccc3cc(-c4cccc5[nH]nc(N)c45)ccc23)ccc1F	CCK-8	72 h	IC50	> 20000 nM
COc1ccc(C(=O)/C=C/c2cccnc2)cc1S(N)(=O)=O	SRB	10 µM	inhibition	89%
O=C1Nc2ccccc2C1=NNc1nnc2n1N=C(c1ccccc1)CS2	SRB	10 µM	inhibition	50%
COc1cc(-c2ccc(-c3ccc(C(=N)N)nc3)s2)cc(OC)c1OC	SRB	–	GI50	1740 nM
